In ChEMBL document CHEMBL4396973, “Design and development of a series of borocycles as selective, covalent kallikrein 5 inhibitors” (Bioorg Med Chem Lett, 2019):
Active and inactive are the calls of the source. No cut-off for these calls is given here.

Tests used:
[1] = biological target: Kallikrein-7 (Homo sapiens, UniProt P49862); assay: Inhibition of recombinant human C-terminal 10-His-tagged KLK7 (Glu23 to His252 residues) expressed in mouse NS0 cells using 5-FAM-E-A-L-Y-L-V-S-G-C(5-TAMRA) as substrate incubated for 40 mins by FLINT assay
[2] = biological target: T1, Kallikrein-8 (Homo sapiens, UniProt O60259); assay: Inhibition of recombinant human C-terminal 10-His-tagged KLK8 (Gln29 to Gly260 residues) expressed in mouse NS0 cells using BOC-VPR-AMC as substrate incubated for 40 mins by FLINT assay
T1 sequence (O60259 whole entry): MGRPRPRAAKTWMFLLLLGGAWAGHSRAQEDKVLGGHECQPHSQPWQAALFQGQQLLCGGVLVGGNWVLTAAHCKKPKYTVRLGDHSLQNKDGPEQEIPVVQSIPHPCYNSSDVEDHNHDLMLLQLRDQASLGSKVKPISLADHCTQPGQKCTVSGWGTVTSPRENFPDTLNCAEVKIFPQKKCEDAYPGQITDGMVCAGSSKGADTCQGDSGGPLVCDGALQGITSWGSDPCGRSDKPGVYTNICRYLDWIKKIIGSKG

[3] = biological target: T2, Kallikrein-14 (Homo sapiens, UniProt Q9P0G3); assay: Inhibition of recombinant human C-terminal 10-His-tagged KLK14 (Q19 to M248 residues) expressed in mouse NS0 cells using BOC-VPR-AMC as substrate incubated for 40 mins by FLINT assay
T2 sequence (Q9P0G3 whole entry): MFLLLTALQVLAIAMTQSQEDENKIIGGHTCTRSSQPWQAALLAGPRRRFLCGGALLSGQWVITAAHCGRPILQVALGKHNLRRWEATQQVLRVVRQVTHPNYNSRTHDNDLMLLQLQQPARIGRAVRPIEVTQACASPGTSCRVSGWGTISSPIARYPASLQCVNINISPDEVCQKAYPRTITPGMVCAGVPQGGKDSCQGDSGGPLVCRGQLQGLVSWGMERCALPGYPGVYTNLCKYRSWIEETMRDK

[4] = Genotoxicity in Salmonella typhimurium TA1535 in presence of rat S9 fraction by mini-Ames test; type: toxicity, subcellular; details: salmonella enterica subsp. enterica serovar typhimurium
[5] = Half life of the compound in Britton-Robinson buffer at pH 4 to 10 at 0.05 mg/ml; type: physicochemical
[6] = Solubility of the compound in Britton-Robinson buffer at pH 6 measured after 12 hrs; type: physicochemical
In short: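 Solubility was measured in Britton-Robinson buffers spanning pH 2 to pH 8. Readings were taken after 12 h and 24 h and reported in mg/mL.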

[7] = Light absorbance of the compound in methanol under UV light irradiation at 290 nm
In short: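 Compound dissolved in methanol. UV absorbance was examined across the range above 290 nm as a screen for light-mediated skin toxicity risk.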

[8] = Genotoxicity in Salmonella typhimurium TA1537 in absence of rat S9 fraction by mini-Ames test; type: toxicity; details: salmonella enterica subsp. enterica serovar typhimurium
[9] = Genotoxicity in Salmonella typhimurium TA1535 in absence of rat S9 fraction by mini-Ames test; type: toxicity; details: salmonella enterica subsp. enterica serovar typhimurium
[10] = biological target: Coagulation factor X (Homo sapiens, UniProt P00742); assay: Inhibition of recombinant human C-terminal 10-His-tagged factor Xa (L24 to K488 residues) expressed in baculovirus infected Sf21 insect cells using Mca-RPKPVE-Nval-WRK(Dnp)-NH2 as substrate incubated for 40 mins by FLINT assay
[11] = biological target: Prothrombin (Homo sapiens, UniProt P00734); assay: Inhibition of human recombinant C-terminal 10-His-tagged thrombin (M1 to E622 residues) expressed in mouse NS0 cells using BOC-VPR-AMC as substrate incubated for 40 mins by FLINT assay
[12] = Genotoxicity in Salmonella typhimurium TA1537 in presence of rat S9 fraction by mini-Ames test; type: toxicity, subcellular; details: salmonella enterica subsp. enterica serovar typhimurium
[13] = biological target: T3, Kallikrein-5 (Homo sapiens, UniProt Q9Y337); assay: Inhibition of human recombinant 6His-Q-FLAG-tagged KLK5 expressed in baculovirus infected Sf9 insect cells using (Tos-Gly-Pro-Arg)2[R110].2TFA as substrate measured at 30 secs interval for 5 mins by FLINT assay
T3 sequence (Q9Y337 whole entry): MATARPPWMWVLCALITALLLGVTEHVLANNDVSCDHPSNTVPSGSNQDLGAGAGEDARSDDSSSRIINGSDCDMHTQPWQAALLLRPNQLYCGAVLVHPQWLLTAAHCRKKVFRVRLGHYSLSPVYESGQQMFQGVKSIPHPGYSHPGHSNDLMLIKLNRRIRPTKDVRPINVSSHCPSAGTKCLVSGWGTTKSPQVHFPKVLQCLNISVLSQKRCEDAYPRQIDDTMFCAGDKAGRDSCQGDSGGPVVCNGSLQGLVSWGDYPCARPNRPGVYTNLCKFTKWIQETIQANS
In short: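 Standard KLK5 assay format. Its theoretical tight-binding limit corresponds to pIC50 8.4.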

[14] = Genotoxicity in Salmonella typhimurium TA100 in presence of rat S9 fraction by mini-Ames test; type: toxicity, subcellular; details: salmonella enterica subsp. enterica serovar typhimurium
[15] = biological target: Urokinase-type plasminogen activator (Homo sapiens, UniProt P00749); assay: Inhibition of recombinant human C-terminal 10-His-tagged urokinase (M1 to L431 residues) expressed in mouse NS0 cells using Z-GGR-AMC as substrate incubated for 40 mins by FLINT assay
[16] = Genotoxicity in Salmonella typhimurium TA98 in presence of rat S9 fraction by mini-Ames test; type: toxicity, subcellular; details: salmonella enterica subsp. enterica serovar typhimurium

- IC50 [1]: 79400 nM
- IC50 [2]: 6.31 nM
- IC50 [3]: 31.6 nM
- half-life at 0.05 mg/ml [5]: > 41.7 days
- solubility at 12 h [6]: 3200 µg/mL
- IC50 [10]: 398 nM
- IC50 [11]: 1260 nM
- IC50 [13]: 5.01 nM
- IC50 [15]: 7940 nM
SMILES: Cl.N=C(N)c1ccc([C@H]2Cc3ccc(C(F)(F)F)cc3B(O)O2)cc1OCc1cccnc1
- Activity [4]: Non-Toxic
- Activity [7]: inactive
- Activity [8]: Non-Toxic
- Activity [9]: Non-Toxic
- Activity [12]: Non-Toxic
- Activity [14]: Non-Toxic
- Activity [16]: Non-Toxic
